# Results reported in ChEMBL document CHEMBL4699478, “7-Azaindolequinuclidinones (7-AIQD): A novel class of cannabinoid 1 (CB1) and cannabinoid 2 (CB2) receptor ligands” (Bioorg Med Chem Lett, 2020).
# Active and inactive are the calls of the source. The rule behind the calls is not given here.
# Assays:
# Cannabinoid receptor 2 [1] = molecular target: T1, Cannabinoid receptor 2 (Homo sapiens, UniProt P34972); assay: Displacement of [3H]CP-55940 from CB2 receptor (unknown origin) at 1 uM by competitive binding assay
# T1 sequence (P34972 whole entry): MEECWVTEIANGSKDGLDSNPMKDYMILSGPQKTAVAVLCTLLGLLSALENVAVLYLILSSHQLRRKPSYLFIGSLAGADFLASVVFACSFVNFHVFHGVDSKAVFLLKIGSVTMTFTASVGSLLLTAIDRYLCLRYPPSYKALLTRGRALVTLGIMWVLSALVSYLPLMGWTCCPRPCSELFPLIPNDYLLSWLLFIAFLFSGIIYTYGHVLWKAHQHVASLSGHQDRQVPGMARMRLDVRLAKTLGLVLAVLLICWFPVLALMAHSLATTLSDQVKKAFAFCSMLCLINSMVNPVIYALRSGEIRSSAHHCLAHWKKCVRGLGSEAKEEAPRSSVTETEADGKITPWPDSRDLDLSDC
# Cannabinoid receptor 1 [2] = molecular target: T2, Cannabinoid receptor 1 (Homo sapiens, UniProt P21554); assay: Displacement of [3H]CP-55940 from CB1 receptor (unknown origin) at 1 uM by competitive binding assay
# T2 sequence (P21554 whole entry): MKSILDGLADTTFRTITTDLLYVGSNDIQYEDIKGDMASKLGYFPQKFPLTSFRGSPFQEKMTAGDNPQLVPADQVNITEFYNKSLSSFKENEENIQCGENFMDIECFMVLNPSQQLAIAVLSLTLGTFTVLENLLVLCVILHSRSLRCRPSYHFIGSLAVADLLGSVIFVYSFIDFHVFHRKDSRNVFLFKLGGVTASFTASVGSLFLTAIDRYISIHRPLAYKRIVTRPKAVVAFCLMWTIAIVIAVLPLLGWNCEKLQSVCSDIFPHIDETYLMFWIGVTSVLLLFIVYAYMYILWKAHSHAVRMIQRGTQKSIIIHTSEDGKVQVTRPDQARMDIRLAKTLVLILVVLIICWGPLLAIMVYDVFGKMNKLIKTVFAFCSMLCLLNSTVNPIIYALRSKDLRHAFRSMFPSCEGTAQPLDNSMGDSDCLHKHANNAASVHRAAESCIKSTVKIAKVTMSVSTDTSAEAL
# Cannabinoid receptor 2 [3] = molecular target: T1, Cannabinoid receptor 2; assay: Displacement of [3H]CP-55940 from CB2 receptor (unknown origin) by competitive binding assay
# Cannabinoid receptor 2 [4] = molecular target: T1, Cannabinoid receptor 2; assay: Inverse agonist activity at human CB2 receptor expressed in CHO cell membrane assessed as reduction in GTPgammaS binding at 10 uM by [35S]GTP-gammaS binding assay; assay type: functional, cell membranes
# Procedure, shortened: (§1)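 [35S]GTPγS binding in CHO-hCB1 membranes (hCB1R) or CHO-hCB2 membranes (hCB2R). A single 10 μM concentration of ligand was tested for change in [35S]GTPγS binding relative to basal. Agonism was read as a rise above basal, inverse agonism as a fall below basal, and neutral activity as no significant change.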
# Homo sapiens = species: Homo sapiens; assay: Selectivity index, ratio of Ki for CB1 receptor (unknown origin) to Ki for CB2 receptor (unknown origin) by competitive binding assay
# Cannabinoid receptor 2 [5] = molecular target: T1, Cannabinoid receptor 2; assay: Neutral antagonist activity at human CB2 receptor expressed in CHO cell membrane at 10 uM by [35S]GTP-gammaS binding assay; assay type: cell membranes; settings: filed as antagonist; procedure, shortened: as §1
# Cannabinoid receptor 1 [6] = molecular target: T2, Cannabinoid receptor 1; assay: Displacement of [3H]CP-55940 from CB1 receptor (unknown origin) by competitive binding assay
# Cannabinoid receptor 1 [7] = molecular target: T2, Cannabinoid receptor 1; assay: Neutral antagonist activity at human CB1 receptor expressed in CHO cell membrane at 10 uM by [35S]GTP-gammaS binding assay; assay type: cell membranes; settings: filed as antagonist; procedure, shortened: as §1
# Cannabinoid receptor 1 [8] = molecular target: T2, Cannabinoid receptor 1; assay: Inverse agonist activity at human CB1 receptor expressed in CHO cell membrane assessed as reduction in GTPgammaS binding at 10 uM by [35S]GTP-gammaS binding assay; assay type: functional, cell membranes; procedure, shortened: as §1
# Cannabinoid receptor 1 [9] = molecular target: T2, Cannabinoid receptor 1; assay: Agonist activity at human CB1 receptor expressed in CHO cell membrane assessed as increase in GTPgammaS binding at 10 uM by [35S]GTP-gammaS binding assay; assay type: functional, cell membranes; procedure, shortened: as §1
# Cannabinoid receptor 2 [10] = molecular target: T1, Cannabinoid receptor 2; assay: Agonist activity at human CB2 receptor expressed in CHO cell membrane assessed as increase in GTPgammaS binding at 10 uM by [35S]GTP-gammaS binding assay; assay type: functional, cell membranes; procedure, shortened: as §1
# Cannabinoid receptor 2 [11] = molecular target: T1, Cannabinoid receptor 2; assay: Binding affinity to human CB2 receptor expressed in CHO cell membrane at 10 uM by [35S]GTP-gammaS binding assay; assay type: cell membranes; procedure, shortened: as §1
# Cannabinoid receptor 1 [12] = molecular target: T2, Cannabinoid receptor 1; assay: Binding affinity to human CB1 receptor expressed in CHO cell membrane at 10 uM by [35S]GTP-gammaS binding assay; assay type: cell membranes; procedure, shortened: as §1
Structure (SMILES),inhibition (Cannabinoid receptor 2 [1]) [%],inhibition (Cannabinoid receptor 1 [2]) [%],Ki (Cannabinoid receptor 2 [3]) [nM],Ratio Ki (Homo sapiens),Ki (Cannabinoid receptor 1 [6]) [nM],also measured
O=C1/C(=C/c2cn(Cc3cccc(C(F)(F)F)c3)c3ncccc23)N2CCC1CC2,56.7,42.5,,,,
O=C1/C(=C/c2cn(Cc3ccccc3)c3ncccc23)N2CCC1CC2,,15.1,110,26.3,2900,Activity (Cannabinoid receptor 2 [4]): inactive; Activity (Cannabinoid receptor 2 [5]): Active; inhibition (Cannabinoid receptor 2 [1]; filed as antagonist): 79.9%; Activity (Cannabinoid receptor 1 [7]): Active; Activity (Cannabinoid receptor 1 [8]): inactive; Activity (Cannabinoid receptor 1 [9]): inactive; Activity (Cannabinoid receptor 2 [10]): inactive
COc1ccc(Cn2cc(/C=C3/C(=O)C4CCN3CC4)c3cccnc32)cc1,27.5,22.4,,,,
N#Cc1ccc(Cn2cc(/C=C3/C(=O)C4CCN3CC4)c3cccnc32)cc1,64.1,55.7,,,,
OC1/C(=C/c2cn(Cc3ccc(Cl)cc3)c3ncccc23)N2CCC1CC2 (racemic),58.5,58.2,,,,
O=C1/C(=C/c2cn(CCN3CCOCC3)c3ncccc23)N2CCC1CC2,7.92,0,,,,
COc1ccc(C(=O)c2c(C)n(CCN3CCOCC3)c3cc(I)ccc23)cc1,,,,,,Activity (Cannabinoid receptor 2 [4]; filed as inverse agonist): Active
Cc1c(C(=O)NN2CCCCC2)nn(-c2ccc(Cl)cc2Cl)c1-c1ccc(I)cc1,,,,,,Activity (Cannabinoid receptor 1 [8]; filed as inverse agonist): Active
O=C1/C(=C/c2cn(Cc3ccc(Br)cc3)c3ncccc23)N2CCC1CC2,,,625,1.8,1110,Activity (Cannabinoid receptor 2 [5]): Active; inhibition (Cannabinoid receptor 2 [1]; filed as antagonist): 67.6%; Activity (Cannabinoid receptor 1 [8]; filed as inverse agonist): Active; inhibition (Cannabinoid receptor 1 [2]; filed as inverse agonist): 74.2%
OC1/C(=C/c2cn(Cc3ccccc3)c3ncccc23)N2CCC1CC2 (racemic),0,0,,,,
O=C1/C(=C/c2cn(Cc3ccc(F)cc3)c3ncccc23)N2CCC1CC2,100,87.6,23.7,9.2,218,Activity (Cannabinoid receptor 2 [11]): Active; Activity (Cannabinoid receptor 1 [12]): Active
O=C1/C(=C/c2cn(Cc3ccc(Cl)cc3)c3ncccc23)N2CCC1CC2,,,115,6.1,704,Activity (Cannabinoid receptor 2 [4]; filed as inverse agonist): Active; inhibition (Cannabinoid receptor 2 [1]; filed as inverse agonist): 74.8%; Activity (Cannabinoid receptor 1 [8]; filed as inverse agonist): Active; inhibition (Cannabinoid receptor 1 [2]; filed as inverse agonist): 68.9%
O=C1/C(=C/c2cn(CCN3CCCC3)c3ncccc23)N2CCC1CC2,56.6,39.4,,,,
